PvdQ acylase: blocks Pseudomonas aeruginosa PvdQ acylase activity; purified PvdQ acylase, fluorescence plate reader; inhibition, % at 10 µM; 340,000 tested, 0.063% active; in the data active = inhibition above about 30%, passing the limit was not always enough;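 note: 0% = vehicle neutral wells and 100% = reference inhibitor wells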
IMP-1 inh-1: inhibitors of Pseudomonas aeruginosa IMP-1 metallo-beta-lactamase | purified IMP-1, nitrocefin hydrolysis, epi-absorbance fluorescence | inhibition, % at 5.6 µM | 290,000 tested, 0.45% active | AID 1556;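 active = inhibition above the mean plus 3 SD of all compounds in the same screening run, cut at about 4.5% in these data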;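 note: 0% = IMP-1 with DMSO and 100% = DMSO wells lacking enzyme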
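System: purified recombinant IMP-1 beta-lactamase. Medium: Zinc- and detergent-supplemented HEPES buffer, pH 7.1. Compound: one 5.6 µM dose […]. Schedule: 15 min preincubation plus 25 min reaction at 25 °C. Technique: Epi-absorbance fluorescence, 480 nm excitation, 530 nm emission.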
PLC-beta3 inh: PLC-beta3 (human) inhibition, primary screen; Purified PLC-beta3, fluorogenic substrate, fluorescence; Q01970; inhibition, % at 12.2 µM; 370,000 tested, 0.18% active; in the data active = inhibition above about 11%;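 note: 0% = median of compound wells on plate and 100% = full blocker control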
PLCg1 inh: PLC-gamma1 (human) inhibition, primary screen. purified PLC-gamma1, fluorogenic substrate, fluorescence. inhibition, % at 12.2 µM. 370,000 tested, 0.84% active. AID 720700; in the data active = inhibition above about 9.5%
Target sequence (P19174 whole entry, looked up): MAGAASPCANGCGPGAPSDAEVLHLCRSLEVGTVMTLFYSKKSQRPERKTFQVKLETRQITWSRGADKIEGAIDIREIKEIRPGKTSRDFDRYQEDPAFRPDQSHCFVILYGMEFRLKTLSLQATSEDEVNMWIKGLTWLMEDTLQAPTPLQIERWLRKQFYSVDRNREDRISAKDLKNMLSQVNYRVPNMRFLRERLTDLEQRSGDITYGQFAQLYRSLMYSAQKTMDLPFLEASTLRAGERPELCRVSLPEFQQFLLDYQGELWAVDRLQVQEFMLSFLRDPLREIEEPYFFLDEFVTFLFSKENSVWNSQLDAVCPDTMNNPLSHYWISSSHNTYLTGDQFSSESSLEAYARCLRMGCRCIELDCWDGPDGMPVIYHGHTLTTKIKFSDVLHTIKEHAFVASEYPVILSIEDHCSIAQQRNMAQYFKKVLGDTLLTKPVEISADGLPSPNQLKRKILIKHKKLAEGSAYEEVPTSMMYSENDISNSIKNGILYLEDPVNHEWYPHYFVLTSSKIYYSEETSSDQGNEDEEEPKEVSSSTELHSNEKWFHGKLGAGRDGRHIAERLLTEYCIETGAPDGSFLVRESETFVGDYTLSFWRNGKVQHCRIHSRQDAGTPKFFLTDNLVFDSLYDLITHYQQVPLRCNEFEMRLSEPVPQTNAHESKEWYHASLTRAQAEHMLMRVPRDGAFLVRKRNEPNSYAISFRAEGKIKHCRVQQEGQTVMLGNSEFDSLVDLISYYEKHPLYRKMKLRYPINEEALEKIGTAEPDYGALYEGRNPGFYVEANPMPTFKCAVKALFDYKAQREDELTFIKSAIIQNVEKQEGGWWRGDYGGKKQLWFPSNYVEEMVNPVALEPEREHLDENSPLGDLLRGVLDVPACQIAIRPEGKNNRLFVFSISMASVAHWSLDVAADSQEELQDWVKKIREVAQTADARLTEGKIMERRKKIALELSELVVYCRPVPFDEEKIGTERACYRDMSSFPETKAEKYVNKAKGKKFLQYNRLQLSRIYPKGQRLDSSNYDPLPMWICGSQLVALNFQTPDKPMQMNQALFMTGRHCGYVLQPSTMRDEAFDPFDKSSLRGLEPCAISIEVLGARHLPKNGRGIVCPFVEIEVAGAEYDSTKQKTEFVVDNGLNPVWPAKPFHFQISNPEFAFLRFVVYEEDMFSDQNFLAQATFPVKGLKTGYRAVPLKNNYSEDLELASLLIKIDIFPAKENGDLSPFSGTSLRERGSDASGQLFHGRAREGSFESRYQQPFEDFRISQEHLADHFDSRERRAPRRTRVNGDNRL
VIM-2 inh: inhibitors of Pseudomonas aeruginosa VIM-2 metallo-beta-lactamase; purified VIM-2, nitrocefin hydrolysis, epi-absorbance fluorescence; inhibition, % at 5.6 µM; 290,000 tested, 0.89% active;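 active = inhibition above the mean of all tested compounds plus 3 SD, cutoff set per screening run, cut at about 7.5% in these data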;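 note: red hydrolysis product quenches plate fluorescence so inhibitors raise well fluorescence; 0% = enzyme with DMSO and 100% = DMSO without enzyme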
IMP-1 inh-2: selectivity counter-screen for VIM-2 inhibitors: IMP-1 metallo-beta-lactamase inhibitors. purified IMP-1, nitrocefin hydrolysis, epi-absorbance fluorescence. AID 1856. inhibition, % at 5.6 µM. 1,300 tested, under 10 active. shares compounds with VIM-2 inh; call rule not given here;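 note: 0% = enzyme with vehicle and 100% = vehicle without enzyme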
VIM-2 FRET inh: counter-screen for VIM-2 inhibitors: epi-absorbance artifacts via FRET | shares compounds with VIM-2 inh | purified VIM-2, CCF2 FRET substrate hydrolysis | inhibition, % at 5.6 µM | 1,300 tested, 23% active | AID 1857;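 active = inhibition above the mean of all tested compounds plus 3 SD, cut at about 19% in these data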;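 note: 0% = VIM-2 plus DMSO and 100% = no enzyme wells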
TEM-1 inh: TEM-1 inhibition, counter-screen for VIM-2 inhibitors. 1,300 tested, 3% active. inhibition, % at 5.6 µM. Purified TEM-1, nitrocefin hydrolysis, epi-absorbance fluorescence. shares compounds with VIM-2 inh;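 active = inhibition above that campaign's mean inhibition plus 3 SD, cut at about 0.46% in these data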;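 note: 0% = TEM-1 with DMSO and 100% = TEM-1 with 100 µM potassium clavulanate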
VIM-2 confirm 2: confirmation of P. aeruginosa VIM-2 metallo-beta-lactamase inhibitors. inhibition, % at 5.6 µM. 1,300 tested, 96% active. AID 2187. shares compounds with VIM-2 inh. purified VIM-2, nitrocefin hydrolysis, epi-absorbance;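 active = inhibition of the VIM-2 beta-lactamase enzyme above about 11% from the earlier first-round screen, limit read from the data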;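 note: 0% = VIM-2 with DMSO and 100% = buffer wells without enzyme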
Active calls of the source: *; i = inactive; . = no result shown. Sampled rows, rich in hits. Any-hit rate of the full collection: about 2%.

SMILES	PvdQ acylase	IMP-1 inh-1	PLC-beta3 inh	PLCg1 inh	VIM-2 inh	IMP-1 inh-2	VIM-2 FRET inh	TEM-1 inh	VIM-2 confirm 2
COc1ccc(CNC(=O)N(C)C[C@@H]2OCc3ccccc3-c3c(n(C)c4ccccc34)C(=O)N([C@@H](C)CO)C[C@@H]2C)cc1	.	.	3	-3	.	.	.	.	.
CCOc1ccccc1C(=O)NC(C)c1ccc(-n2ccnc2)cc1 (centres undefined)	-8	-4	-4	-1	26*	-4	8	-7	34*
O=C(NC(=S)Nc1ccccc1N1CCCC1)c1cccc(F)c1	-6	-2	-18	-17	13*	-4	19*	-9	6
Cc1ccsc1-c1n[nH]c(=S)n1CC(C)C	22	-2	2	-1	18*	-3	40*	-7	28*
O=[N+]([O-])c1cc(-c2ccc(/C=N/n3cnnc3)o2)ccc1Cl	-7	0	-23	-17	44*	-3	5	-5	58*
Cc1ccc(CN2CCN(CC(=O)NCCCN3CCN(c4ccc(F)cc4)CC3)C2=O)cc1	-9	0	0	2	-3	.	.	.	.
CN1CCN(C(=O)CCn2c(=O)c3cccn3c3cccnc32)CC1	-3	-1	-5	3	14*	-4	-2	-6	26*
Cc1nn(CCc2n[nH]c(=S)n2-c2ccc(F)c(Cl)c2)c(C)c1[N+](=O)[O-]	5	-2	3	1	9.7*	.	.	.	.
O=C1CCC[C@H]2[C@@H](Cc3ccccc3)[C@@H](O)CC[C@]23CCCN13	.	.	3	1	.	.	.	.	.
COc1cc(/C=C2\SC(=S)N(CCC(=O)N3CCN(C)CC3)C2=O)cc(OC)c1OC	-5	2	-29	-10	15*	-2	1	-6	25*
O=C(NCCCN1CCCC1=O)Nc1ccccc1Cl	0	0	-3	4	-1	.	.	.	.
O=C(Nc1cccc(C(F)(F)F)c1)OCCCN1CCC2(CCC(c3ccccc3)CC2)C1=O (centres undefined)	.	.	1	5	.	.	.	.	.
CCN1CCN(CCNC(=O)c2cc(Cl)c(NC(=O)C3=C(C)OCCS3)cc2OC)CC1	-9	-3	-10	-2	24*	-2	4	-10	33*
COCCNC(=O)CCc1nnc(C2(c3ccc(Cl)cc3)CCC2)o1	-14	-3	3	3	-3	.	.	.	.
CCC(C)Nc1cc(C)c(C#N)c2nc3ccccc3n12 (centres undefined)	-18	-4	i	i	28*	-4	-12	-8	38*
Cc1cccnc1NC(=O)C12CCC(C)(C(=O)O1)C2(C)C (centres undefined)	-11	1	0	1	0	.	.	.	.
CSc1nnc2c3cc(C)ccc3n(Cc3ccccc3)c2n1	-5	-2	-2	1	-1	.	.	.	.
Cc1cc(Nc2ccc(C)c(C)c2)n2nc(C)nc2n1	-9	-2	5	-1	16*	-3	1	-6	34*
O=C(CSc1nnc(-c2ccccc2)n1-c1ccc(Cl)cc1)Nc1ccc(OCc2ccccc2)cc1	.	.	1	0	.	.	.	.	.
CN(C)c1ccc(C=C2C=Cc3ccccc32)cc1	5	.	2	0	.	.	.	.	.
Cc1nn(CCc2n[nH]c(=S)n2-c2cccc(Cl)c2)c(C)c1[N+](=O)[O-]	-10	-6	1	2	17*	-3	48*	-7	30*
CCn1c(-c2nn(-c3ccccc3)ccc2=O)n[nH]c1=S	-6	-1	0	3	18*	-3	34*	-6	23*
COc1ccc(Nc2nc(N3CCCC3)c3ccccc3n2)cc1	-9	-3	-13	-20	19*	-2	-7	-4	35*
COc1ccc(Nc2c3c(nc4ccccc24)CCCC3)cc1OC	-2	-3	1	1	16*	-3	-1	-7	30*
Cc1ccc2nc3c(cc(C(=O)NC4CCCC4)c(=N)n3CCCn3ccnc3)c(=O)n2c1	.	0	.	.	29*	-4	-17	-5	68*
SMILES	PvdQ acylase	IMP-1 inh-1	PLC-beta3 inh	PLCg1 inh	VIM-2 inh	IMP-1 inh-2	VIM-2 FRET inh	TEM-1 inh	VIM-2 confirm 2
O=C(CSc1nnc(-c2cccs2)n1CC1CCCO1)c1cc2ccccc2o1 (centres undefined)	-10	-2	-29	-18	14*	-4	31*	-9	17*
CC1=NN(c2ccccc2)C(=O)/C1=C\c1ccc(Br)s1	-12	-3	5	1	-3	.	.	.	.
C/C(=N/NC(N)=S)c1cc2ccc(O)cc2oc1=O	-12	0	i	-408	1	.	.	.	.
O=C(COc1ccc2c3c(c(=O)oc2c1)CCC3)NC1CCN(Cc2ccccc2)CC1	-13	-1	-6	-3	28*	-1	4	0.7*	39*
CCOc1ccc(CCNC(=O)c2ccc3[nH]ccc3c2)cc1OCC	.	.	1	1	.	.	.	.	.
CCc1cc(=O)oc2c(C)c(OC(C)C(=O)N3CCC[C@@H]3C(=O)O)ccc12 (some centres undefined)	5	0	-47	-32	1	.	.	.	.
COc1cccc(-c2coc3c(C)c4oc(=O)c(CC(=O)O)c(C)c4cc23)c1	-12	1	-31	-20	16*	2	3	-6	30*
CC1=Nc2ccc(C)cc2/C1=C/c1c(N)n2nc(CC(=O)N3CCOCC3)sc2nc1=O	-3	-1	-19	-6	12*	-3	22*	-9	16*
Cn1nc(-c2ccc(N3CCN(CCO)CC3)c([N+](=O)[O-])c2)c2ccccc2c1=O	-8	-3	3	5	82*	-3	-1	-7	89*
CCCCNC(=O)c1cn(CC)c2cc(N3CCN(C)CC3)c(F)cc2c1=O	.	-2	-24	-14	3	.	.	.	.
Cc1cc(C)c2c(c1)c1nnc(SCCN3CCOCC3)nc1n2C	-11	-3	-7	1	23*	-2	3	-5	31*
COc1ccc(C(=O)Nc2cccc(OC(=O)c3ccc(C)c(C)c3)c2)cc1	-13	-2	-5	-1	1	.	.	.	.
CC(Oc1cc2oc(=O)c3c(c2cc1Cl)CCC3)C(=O)NCCCn1ccnc1 (centres undefined)	-13	-2	-26	-12	28*	0	1	2.3*	40*
CCOC(=O)c1csc(NC(=O)C2CCCN(S(=O)(=O)c3ccccc3[N+](=O)[O-])C2)n1 (centres undefined)	.	.	1	1	.	.	.	.	.
CNC(C)C#Cc1ccc2c(=O)c3c(OC)cccc3oc2c1 (centres undefined)	.	1	.	.	14*	-2	1	-5	31*
COc1ccc(C2C(C(=O)N3CCC(C)CC3)CC(=O)N2c2ccc(OC)cc2)cc1 (centres undefined)	.	.	1	-1	.	.	.	.	.
